{
  "source": "ChEMBL document CHEMBL4765441",
  "about": "“Design, synthesis and anti-cancer activity of pyrrole-imidazole polyamides through target-downregulation of c-kit gene expression” (Eur J Med Chem, 2020)",
  "key": {"SGC-7901 [1]": {"system": "SGC-7901", "assay": "Induction of apoptosis in human SGC7901 cells assessed as late apoptotic cells at 15 uM incubated for 36 hrs by Annexin V-FITC/propidium iodide staining-based flow cytometric analysis (reference value: 3.69 %)", "format": "functional"}, "A549 [2]": {"system": "A549", "assay": "Induction of apoptosis in human A549 cells assessed as necrotic cells at 7.5 uM incubated for 36 hrs by Annexin V-FITC/propidium iodide staining-based flow cytometric analysis (reference value: 0.31 %)", "format": "functional"}, "A549 [3]": {"system": "A549", "assay": "Induction of morphological changes in human A549 cells assessed as membrane bulge at 15 uM incubated for 36 hrs by microscopic analysis", "format": "functional, cell-based", "outline": "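Cells seeded at 2 × 10^5 per well and grown 24 h. Medium then replaced with compound-containing medium. After 36 h co-culture, morphology inspected by light microscopy.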"}, "A549 [4]": {"system": "A549", "assay": "Down regulation of c-kit mRNA expression in human A549 cells at 7.5 uM incubated for 36 hrs by Western blot analysis", "format": "functional, cell-based", "conditions": "in the assay text read “RT-PCR analysis” for “Western blot analysis”", "outline": "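Cells treated for 36 h. Total RNA quantified by Nanodrop and checked on 1.5% agarose with ethidium bromide. 400 ng RNA per one-step RT-PCR with c-kit-specific primers; reverse transcription 30 min at 50 °C, then 2 min at 94 °C. Normalized to β-actin; semi-quantitative.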"}, "dsDNA": {"system": "dsDNA", "assay": "Binding affinity to 5'-AGGGGAGGCGAGGAGGGGCGTGGCCGG-3'/3'-TCCCCTCCGCTCCTCCCCGCACCGGCC-5' dsDNA (unknown origin) at 1:2 DNA:compound ratio by SYBR GOLD staining based EMSA", "format": "nucleic-acid assay", "conditions": "Homo sapiens", "outline": "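Target 27-bp c-kit promoter duplex, annealed at 95 °C, then incubated overnight with or without compound in pH 7.4 buffer (10 mM Tris-HCl, 10 mM KCl, 0.1 mM EDTA). Mixtures run on 16% native polyacrylamide gel at 150 V for 3 h. Gels stained with SYBR Gold for 30 min and imaged on a gel documentation system.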"}, "SGC-7901 [5]": {"system": "SGC-7901", "assay": "Induction of apoptosis in human SGC7901 cells assessed as late apoptotic cells at 7.5 uM incubated for 36 hrs by Annexin V-FITC/propidium iodide staining-based flow cytometric analysis (reference value: 3.69 %)", "format": "functional"}, "A549 [6]": {"system": "A549", "assay": "Induction of apoptosis in human A549 cells assessed as necrotic cells at 15 uM incubated for 36 hrs by Annexin V-FITC/propidium iodide staining-based flow cytometric analysis (reference value: 0.31 %)", "format": "functional"}, "SGC-7901 [7]": {"system": "SGC-7901", "assay": "Induction of apoptosis in human SGC7901 cells assessed as viable cells at 7.5 uM incubated for 36 hrs by Annexin V-FITC/propidium iodide staining-based flow cytometric analysis (reference value: 93.2 %)", "format": "functional", "conditions": "read-out: Activity"}, "A549 [8]": {"system": "A549", "assay": "Induction of apoptosis in human A549 cells assessed as late apoptotic cells at 7.5 uM incubated for 36 hrs by Annexin V-FITC/propidium iodide staining-based flow cytometric analysis (reference value: 0.41 %)", "format": "functional"}},
  "note": "Calls of active or inactive are those of the source. No cut-off for these calls is given here.",
  "data": [
    {"smiles": "CC(=O)Nc1cn(C)c(C(=O)Nc2cn(C)c(C(=O)Nc3cc(C(=O)Nc4cn(C)c(C(=O)NCCC(=O)Nc5cn(C)c(C(=O)Nc6cn(C)c(C(=O)NCC[C@@H](N)C(=O)Nc7cc(C(=O)Nc8cc(C(=O)NC[C@@H](O)CC(=O)Nc9cc(C(=O)Nc%10cn(C)c(C(=O)Nc%11cc(C(=O)Nc%12cc(C(=O)NCCC(=O)NCCCN(C)C)n(C)c%12)n(C)c%11)n%10)n(C)c9)n(C)c8)n(C)c7)n6)n5)n4)n(C)c3)n2)n1.Cl.Cl", "values": [
      {"measurement": "Activity", "setting": "SGC-7901 [1]", "value": 12.8, "unit": "%"},
      {"measurement": "Activity", "setting": "A549 [2]", "value": 2.76, "unit": "%"},
      {"measurement": "Activity", "setting": "A549 [3]", "value": "Active"},
      {"measurement": "Activity", "setting": "A549 [4]", "value": "Active"},
      {"measurement": "Activity", "setting": "dsDNA", "value": "Active"},
      {"measurement": "Activity", "setting": "SGC-7901 [5]", "value": 10.2, "unit": "%"},
      {"measurement": "Activity", "setting": "A549 [6]", "value": 0.12, "unit": "%"},
      {"measurement": "viability at 7.5 µM", "setting": "SGC-7901 [7]", "value": 56.4, "unit": "%"},
      {"measurement": "Activity", "setting": "A549 [8]", "value": 14.1, "unit": "%"}
    ]}
  ]
}
